Measurements from different studies.
Protocols differ between the studies behind these lines.
CYP51: Sterol 14-alpha demethylase (CYP51, Trypanosoma cruzi, UniProt Q7Z1V1)
HTR2C: 5-hydroxytryptamine receptor 2C (HTR2C, Homo sapiens, UniProt P28335)
FLT3: Receptor-type tyrosine-protein kinase FLT3 (FLT3, Homo sapiens, UniProt P36888)
MTNR1A: Melatonin receptor type 1A (MTNR1A, Homo sapiens, UniProt P48039)
Tmem97: Sigma intracellular receptor 2 (Tmem97, Rattus norvegicus, UniProt Q5U3Y7)
F2 trypsin-like site: Prothrombin, trypsin-like site (F2, Bos taurus, UniProt P00735)

Structure (SMILES) | target | test | conditions | measurement | value
O=C(O[C@@H](Cn1ccnc1)c1ccccc1)c1ccc(-c2ccccc2)cc1 | CYP51 | binding |  | Kd | 0.087 µM
OC[C@@]12C[C@@H]1[C@@H](n1cnc3c(N[C@H](C4CCC4)C4CC4)nc(I)nc31)[C@H](O)[C@@H]2O | HTR2C | calcium signal, antagonist |  | Kb | 0.288 µM
COCC(C)Nc1ccnc(Nc2cccc(-c3cccnc3)c2)n1 (stereo not drawn) | FLT3 | enzyme activity, inhibitor |  | IC50 | < 0.006 µM
COC(=O)c1cc(CSc2nnc(C3CC3)[nH]2)cs1 | MTNR1A | cAMP, agonist, luciferase |  | EC50 | 0.00757 µM
COC(=O)[C@H](C)Nc1ccnc(Nc2cccc(-c3cccnc3)c2)n1 | FLT3 | enzyme activity, inhibitor |  | IC50 | > 22 µM
O=C(NCCN1CCCCC1)c1cc(Br)ccc1O | Tmem97 | ligand displacement, radioligand | cell membranes | Ki | > 10 µM
COc1ccc2[nH]cc(CCNC(C)=O)c2c1I | MTNR1A | β-arrestin recruitment, agonist |  | EC50 | 0.0525 µM
Cc1cnc(-c2ccc(-c3ccc(NC(=O)Nc4c(F)cc(F)cc4F)cc3F)c3c2C(=O)NC3)[nH]1 | Aurora kinase C (AURKC, Homo sapiens, UniProt Q9UQB9) | binding, competition with immobilised ligand |  | Kd | 0.0011 µM
O=C(Nc1ccc(Sc2ccc([N+](=O)[O-])cc2)cc1)O[C@@H](Cn1ccnc1)c1ccc(Cl)cc1 | CYP51 | binding |  | Kd | 0.715 µM
COc1ccc2ccn(CCCCN3CCc4cc(OC)c(OC)cc4C3)c2c1 | Tmem97 | ligand displacement, radioligand | cell membranes | Ki | 0.00868 µM
COC(=O)c1sc(N(C)Cc2ccc(OC)c(O)c2)nc1Cl | MTNR1A | cAMP, agonist, luciferase |  | EC50 | 0.0145 µM
O=C(NCCCn1ccnc1)O[C@H](Cn1ccnc1)c1ccc(F)cc1 | CYP51 | binding |  | Kd | 0.6 µM
CC(C)(C)[C@H](NC(=O)[C@H](CCCNC(=N)N)NC(=O)Cc1ccc(CNC(=N)N)cc1)C(=O)N[C@@H](CCONC(=N)N)C(=O)NCc1ccc(C(=N)N)cc1 | F2 trypsin-like site | enzyme activity, inhibitor | pH 8 | Ki | 9.6 µM
O=C(NCCc1cccc2ccccc12)C1CCC1 | MTNR1A | cAMP, agonist, TR-FRET |  | EC50 | 1.66 µM
C[C@@H]1Cc2ccccc2N1C(=O)NCCCCN(C)[C@@H]1Cc2cccc3[nH]c(=O)n(c23)C1 | HTR2C | ligand displacement, radioligand |  | Ki | > 10 µM
CC(C)(C)Nc1ccnc(Nc2cccc(-c3cccnc3)c2)n1 | FLT3 | enzyme activity, inhibitor |  | IC50 | 0.013 µM
CC(C)c1nc2cc(OCCCCN3CCN(c4cccc5c4OCCO5)CC3)ccc2s1 | HTR2C | cell-free assay, radioligand |  | Ki | 0.092 µM
CC(C)Nc1ccnc(Nc2cccc(C(C)(C)C)c2)n1 | FLT3 | enzyme activity, inhibitor |  | IC50 | 17.2 µM
COc1cccc2c1CCN(C(=O)c1cc(=O)n(C)cc1Br)C2 | MTNR1A | cAMP, agonist, luciferase |  | EC50 | 0.0963 µM
CC(C)Nc1ccnc(Nc2ccc(C(N)=O)cc2)n1 | FLT3 | enzyme activity, inhibitor |  | IC50 | 0.213 µM
O=C(NCCN1CCCCC1)c1ccc(OCCF)c(Br)c1 | Tmem97 | ligand displacement, radioligand | cell membranes | Ki | 0.0428 µM

Structure (SMILES) | target | test | conditions | measurement | value
COc1ccc2ncn(CCNC(C)=O)c2c1 | MTNR1A | GTPγS binding, agonist, radiometric | cell membranes | EC50 | 2.19 µM
Cc1cc2nc3c(=O)[nH]c(=O)nc-3n(C[C@H](O)[C@H](O)[C@H](O)COP(=O)(O)OP(=O)(O)OC[C@H]3O[C@@H](n4cnc5c(N)ncnc54)[C@H](O)[C@@H]3O)c2cc1C | BMP-2-inducible protein kinase (BMP2K, Homo sapiens, UniProt Q9NSY1) | binding | lysate | Kd | 0.031 µM
COc1cc2c(CCNC(C)=O)c[nH]c2cc1I | MTNR1A | β-arrestin recruitment, agonist |  | EC50 | 0.00525 µM
Cc1ccc(C(=O)Nc2ccc(Oc3cc4cnn(C)c4cc3-c3cn[nH]c3)c(F)c2)c(=O)n1-c1ccc(F)cc1 | Tyrosine-protein kinase receptor Tie-1 (TIE1, Homo sapiens, UniProt P35590) | binding, competition with immobilised ligand |  | Kd | 0.0009 µM
CC(C)c1ccc(NC(=O)O[C@@H](Cn2ccnc2)c2ccc(F)cc2)cc1 | CYP51 | binding |  | Kd | 0.083 µM
COc1ccc2c(ccn2CCCCN2Cc3cc(OC)c(OC)cc3C2)c1 | Tmem97 | ligand displacement, radioligand | cell membranes | Ki | 0.00891 µM
CC(C)(C)[C@H](NC(=O)[C@H](CCCNC(=N)N)NC(=O)Cc1ccc(CN)cc1)C(=O)N[C@@H](CCONC(=N)N)C(=O)NCc1ccc(C(=N)N)cc1 | F2 trypsin-like site | enzyme activity, inhibitor | pH 8 | Ki | 13 µM
Cc1cc(Nc2cc3ncccc3c(N[C@@H]3C[C@H]4CC[C@@H](C3)N4CCC#N)n2)n[nH]1 | Aurora kinase A (AURKA, Homo sapiens, UniProt O14965) | binding, competition with immobilised ligand |  | Kd | 0.066 µM
c1ccc(N2CCCC(Nc3nccc(NC4CCCCC4)n3)C2)cc1 (stereo not drawn) | FLT3 | enzyme activity, inhibitor |  | IC50 | 3.26 µM
CCCCN1CCN(C2CCCCC2)CC1 | Tmem97 | ligand displacement, radioligand | cell membranes | Ki | 0.0652 µM
Fc1ccc(Nc2nccc(NC3CCCCC3)n2)cc1 | FLT3 | enzyme activity, inhibitor |  | IC50 | 3.3 µM
Fc1ccc(CNc2cccc(-c3nnc[nH]3)c2)c(F)c1 | MTNR1A | cAMP, agonist, luciferase |  | EC50 | 0.245 µM
CC(C)(C)[C@H](NC(=O)[C@H](CCONC(=N)N)NC(=O)Cc1ccc(CNC(=N)N)cc1)C(=O)N[C@@H](CCCCN)C(=O)NCc1ccc(C(=N)N)cc1 | F2 trypsin-like site | enzyme activity, inhibitor | pH 8 | Ki | 61 µM
CCc1nnc(SCc2cc(C(=O)OC)cs2)[nH]1 | MTNR1A | cAMP, agonist, luciferase |  | EC50 | 0.0178 µM
COCC(CNC(C)=O)c1cccc2ccc(OC)cc12 (stereo not drawn) | MTNR1A | β-arrestin recruitment, agonist |  | EC50 | 0.00309 µM
CCOC(=O)c1nc(N(C)CCc2cnccn2)ccc1Br | MTNR1A | cAMP, agonist, luciferase |  | EC50 | 0.0294 µM
CCC(=O)NC1Cc2ccccc2C(c2ccccc2)C1 (stereo not drawn) | MTNR1A | cAMP, agonist, TR-FRET |  | EC50 | 0.282 µM
COc1ccc2c(c1)N(Cc1cccc3[nH]ccc13)CCO2 | MTNR1A | cAMP, agonist, luciferase |  | EC50 | 0.0208 µM
CC(C)Nc1ccnc(Nc2ccc(-c3ccccc3)cc2)n1 | FLT3 | enzyme activity, inhibitor |  | IC50 | 15 µM
COC(=O)c1cc(Cn2ccc(C(C)=O)n2)c(C)s1 | MTNR1A | cAMP, agonist, luciferase |  | EC50 | 0.0749 µM
COc1ccc2c(Oc3ccc4c(C(=O)Nc5ccccc5N)cccc4c3)ccnc2c1 | Mitogen-activated protein kinase 11 (MAPK11, Homo sapiens, UniProt Q15759) | enzyme activity, inhibitor |  | IC50 | > 0.5 µM
